SMILES strings stand for the structures.

For test [1], the target named is T1, Alpha-1A adrenergic receptor (Rattus norvegicus) (UniProt P43140).
T1 sequence (whole entry): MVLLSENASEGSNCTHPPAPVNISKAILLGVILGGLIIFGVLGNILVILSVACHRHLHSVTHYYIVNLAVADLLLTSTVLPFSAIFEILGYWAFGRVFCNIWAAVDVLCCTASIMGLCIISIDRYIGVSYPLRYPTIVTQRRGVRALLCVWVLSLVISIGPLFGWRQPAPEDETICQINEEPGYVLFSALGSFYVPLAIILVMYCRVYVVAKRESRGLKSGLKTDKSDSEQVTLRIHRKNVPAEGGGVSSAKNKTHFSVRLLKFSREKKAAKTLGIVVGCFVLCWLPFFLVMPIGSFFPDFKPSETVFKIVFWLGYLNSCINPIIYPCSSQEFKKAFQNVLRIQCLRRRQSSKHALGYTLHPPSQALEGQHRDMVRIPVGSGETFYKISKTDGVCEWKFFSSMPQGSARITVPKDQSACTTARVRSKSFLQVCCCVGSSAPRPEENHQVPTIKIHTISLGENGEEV
The test is described as follows: Eudisimic ratio(ER) is the antilog of the defference between the pKb and pD2 values against Alpha-1A adrenergic receptor. In a few lines: (§1)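 Eudismic ratio is the antilog of the difference between the pKb (functional α1 tissue assays) or pD2 (5-HT1A [35S]GTPγS stimulation) of the eutomer and that of its distomer.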

The target of test [2] is T2, Alpha-1B adrenergic receptor (Rattus norvegicus) (UniProt P15823).
T2 sequence (whole entry): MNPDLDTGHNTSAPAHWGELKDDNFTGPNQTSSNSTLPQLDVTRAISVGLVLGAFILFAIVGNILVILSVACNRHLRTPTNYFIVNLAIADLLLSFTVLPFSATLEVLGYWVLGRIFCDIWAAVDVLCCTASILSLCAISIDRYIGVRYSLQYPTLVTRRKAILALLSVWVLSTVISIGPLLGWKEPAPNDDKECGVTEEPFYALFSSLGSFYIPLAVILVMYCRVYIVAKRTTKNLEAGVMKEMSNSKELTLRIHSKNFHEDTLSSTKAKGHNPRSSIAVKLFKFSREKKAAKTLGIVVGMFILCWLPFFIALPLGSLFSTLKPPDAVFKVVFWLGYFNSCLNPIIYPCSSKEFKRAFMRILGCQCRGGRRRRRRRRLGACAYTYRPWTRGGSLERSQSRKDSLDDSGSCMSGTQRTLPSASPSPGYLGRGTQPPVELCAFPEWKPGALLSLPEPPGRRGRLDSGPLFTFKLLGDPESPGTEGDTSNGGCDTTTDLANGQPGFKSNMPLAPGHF
Description: Eudisimic ratio(ER) is the antilog of the defference between the pKb and pD2 values against alpha-1B-adrenoceptor subtype. The class given is functional. In a few lines: as §1

For test [3], the target named is T1, Alpha-1A adrenergic receptor (Rattus norvegicus). The test is described as follows: Antagonist activity against Alpha-1A adrenergic receptor (-)-noradrenaline-induced contraction of rat prostatic vas deferens. Format: functional, tissue-based. In a few lines:
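Isolated rat prostatic vas deferens with 0.01 μM desipramine in the bath. Isotonic cumulative (–)-noradrenaline curves were run at 30-min intervals: first discarded, second as control, then antagonist equilibrated 30 min before a new curve. pKb by Arunlakshana–Schild from dose ratios of EC50, at 2–3 antagonist concentrations, each tested four times.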

Test [4] addresses T2, Alpha-1B adrenergic receptor (Rattus norvegicus). Description: Antagonism of Alpha-1B adrenergic receptor subtype (-)-phenylephrine-induced contraction of rat spleen. Format: functional, tissue-based. In short, it runs like this:
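Rat spleen, isometric cumulative (–)-phenylephrine curves at 30-min intervals; first discarded, second taken as control. Antagonist was equilibrated 30 min before the next curve.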

For test [5], the target named is T3, 5-hydroxytryptamine receptor 1A (Homo sapiens) (UniProt P08908).
T3 sequence (whole entry): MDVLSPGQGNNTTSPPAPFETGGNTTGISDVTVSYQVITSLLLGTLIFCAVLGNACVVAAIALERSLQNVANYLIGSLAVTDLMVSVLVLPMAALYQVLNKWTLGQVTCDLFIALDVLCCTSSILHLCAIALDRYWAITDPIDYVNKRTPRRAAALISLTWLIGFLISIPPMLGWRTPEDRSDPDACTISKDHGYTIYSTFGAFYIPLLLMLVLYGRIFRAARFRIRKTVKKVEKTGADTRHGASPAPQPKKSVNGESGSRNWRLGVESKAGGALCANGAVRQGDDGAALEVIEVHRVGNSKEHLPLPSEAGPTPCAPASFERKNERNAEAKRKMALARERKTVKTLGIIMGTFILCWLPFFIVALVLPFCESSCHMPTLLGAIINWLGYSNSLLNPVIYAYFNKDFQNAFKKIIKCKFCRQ
The test is described as follows: Concentration required to obtain 50% maximal stimulation of [35S]GTP gamma-S binding to human cloned 5-HT1A receptors of cell membranes from HeLa cells. Format: functional. In short, it runs like this: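 [35S]GTPγS binding in membranes of HeLa cells stably expressing human 5-HT1A, in 20 mM HEPES, 3 mM MgSO4, 120 mM NaCl pH 7.4. Preincubation 20 min at 30 °C with 30 μM GDP and drug (0.1 nM–100 μM), then 150–250 pM [35S]GTPγS for 30 min at 30 °C. Stimulation above basal was scaled to the 5-HT maximum (100%). Emax and pD2 came from curve fits; triplicate, 2–3 sessions.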

Test [6] addresses Serotonin 2 (5-HT2) receptor (Rattus norvegicus, UniProt P30994+P08909+P14842). Description: Displacement of [3H]ketanserin from rat brain 5-hydroxytryptamine 2 receptor. In short, it runs like this:
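Rat cerebral cortex membranes (male Sprague–Dawley) in Tris-HCl pH 7.4 with 10 μM pargiline and 0.1% ascorbic acid were incubated 20 min at 37 °C with 0.7–1.3 nM [3H]ketanserin (5-HT2A). Nonspecific binding was defined by 2 μM ketanserin. Bound label was counted after filtration, and Ki was derived by Cheng–Prusoff.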
For orientation: In a radioligand displacement assay an active substance lowers the binding of a labelled ligand.

Test [7] has as its target T3, 5-hydroxytryptamine receptor 1A (Homo sapiens). Description: Eudisimic ratio(ER) is the antilog of the difference between the pKb and pD2 values against 5-hydroxytryptamine 1A receptor. Format: functional. In a few lines: as §1
In test [8] the target is T4, Alpha-1D adrenergic receptor (Rattus norvegicus) (UniProt P23944).
T4 sequence (whole entry): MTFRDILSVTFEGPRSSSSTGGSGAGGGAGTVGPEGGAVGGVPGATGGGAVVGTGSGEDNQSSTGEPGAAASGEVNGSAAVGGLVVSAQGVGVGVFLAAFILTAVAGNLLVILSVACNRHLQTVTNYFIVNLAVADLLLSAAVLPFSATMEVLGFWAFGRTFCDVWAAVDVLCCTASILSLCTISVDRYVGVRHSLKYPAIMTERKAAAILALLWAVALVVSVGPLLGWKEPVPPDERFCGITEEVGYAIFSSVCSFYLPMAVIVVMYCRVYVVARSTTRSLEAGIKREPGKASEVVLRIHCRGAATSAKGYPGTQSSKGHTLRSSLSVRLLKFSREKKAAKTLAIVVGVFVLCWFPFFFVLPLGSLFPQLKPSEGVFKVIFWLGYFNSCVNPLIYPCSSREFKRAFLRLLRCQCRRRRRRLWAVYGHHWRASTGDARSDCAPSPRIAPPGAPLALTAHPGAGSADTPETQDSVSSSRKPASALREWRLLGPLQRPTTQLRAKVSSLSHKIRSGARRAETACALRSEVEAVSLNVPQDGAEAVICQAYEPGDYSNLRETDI
Description: Eudisimic ratio(ER) is the antilog of the defference between the pKb and pD2 values against Alpha-1D adrenergic receptor subtype. The class given is functional. In a few lines:
as §1

Consider `O[C@@H]1[C@H](NC[C@H]2COc3ccccc3O2)CC[C@H]1Oc1ccccc1`, for which the figures for the ER in test [1] and in test [2] were > 35 and 49, respectively. For the same compound, the figures for the pKb in test [3] and in test [4] were 6.55 and 7.13, respectively. This compound had a pD2 in test [5] of 5.87. Further, the “Log Ki” value in test [6] is recorded as < -6.

For `O[C@H]1[C@@H](NC[C@H]2COc3ccccc3O2)CC[C@@H]1Oc1ccccc1`, the figures for the ER in test [7], in test [2] and in test [8] were 27, 11 and 7, respectively. The pKb (in general, −log10 of the Kb, conventionally taken in molar units) in test [3] stood at 5.65; in test [4] it was 5.79. The pD2 in test [5] stood at 7.3. The “Log Ki” value in test [6] is < -6.

`O[C@@H]1[C@H](NC[C@@H]2COc3ccccc3O2)CC[C@H]1Oc1ccccc1`: the pKb in test [3] came out at 6.1; in test [4], 6.83. Moreover, in test [5], the pD2 was found to be 5.87.

Consider `O[C@H]1[C@@H](NC[C@@H]2COc3ccccc3O2)CC[C@@H]1Oc1ccccc1`, for which the pKb in test [3] was < 5; in test [4], 5.44. In test [5], the pD2 worked out at 7.96.

Values taken from ChEMBL document CHEMBL1132183 (J Med Chem, 1999).
